# In ChEMBL document CHEMBL4052694, “Discovery of novel 5-oxa-2,6-diazaspiro[3.4]oct-6-ene derivatives as potent, selective, and orally available somatostatin receptor subtype 5 (SSTR5) antagonists for treatment of type 2 diabetes mellitus” (Bioorg Med Chem, 2017):
# pIC50: −log10 of the molar value. Active and inactive are the calls of the source. No cut-off for these calls is given here.
# What was measured:
# [1] = target: Somatostatin receptor type 5 (Homo sapiens, UniProt P35346); test: Antagonist activity at human SSTR5 expressed in CHO cells assessed as inhibition of SST14-induced forskolin-stimulated intracellular cAMP level incubated for 15 mins followed by forskolin stimulation for 30 mins by HTRF assay; type: functional, cell-based
# Chain of Somatostatin receptor type 5 (Homo sapiens, UniProt P35346) (P35346 whole entry): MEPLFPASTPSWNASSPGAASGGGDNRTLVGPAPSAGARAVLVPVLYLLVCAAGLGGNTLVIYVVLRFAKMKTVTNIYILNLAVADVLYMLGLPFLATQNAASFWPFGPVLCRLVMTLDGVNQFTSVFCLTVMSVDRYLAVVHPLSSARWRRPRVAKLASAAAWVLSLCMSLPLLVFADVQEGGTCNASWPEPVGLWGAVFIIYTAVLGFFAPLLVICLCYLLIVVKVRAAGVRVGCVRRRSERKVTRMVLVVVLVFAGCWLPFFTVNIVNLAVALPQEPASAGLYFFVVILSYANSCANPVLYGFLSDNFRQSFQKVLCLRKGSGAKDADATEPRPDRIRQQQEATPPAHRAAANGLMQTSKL
# [2] = target: T1, Somatostatin receptor type 5 (Mus musculus, UniProt O08858); test: Antagonist activity at mouse SSTR5 expressed in CHO cells assessed as inhibition of SST14-induced forskolin-stimulated intracellular cAMP level incubated for 15 mins followed by forskolin stimulation for 30 mins by HTRF assay; type: functional, cell-based
# T1 sequence (O08858 whole entry): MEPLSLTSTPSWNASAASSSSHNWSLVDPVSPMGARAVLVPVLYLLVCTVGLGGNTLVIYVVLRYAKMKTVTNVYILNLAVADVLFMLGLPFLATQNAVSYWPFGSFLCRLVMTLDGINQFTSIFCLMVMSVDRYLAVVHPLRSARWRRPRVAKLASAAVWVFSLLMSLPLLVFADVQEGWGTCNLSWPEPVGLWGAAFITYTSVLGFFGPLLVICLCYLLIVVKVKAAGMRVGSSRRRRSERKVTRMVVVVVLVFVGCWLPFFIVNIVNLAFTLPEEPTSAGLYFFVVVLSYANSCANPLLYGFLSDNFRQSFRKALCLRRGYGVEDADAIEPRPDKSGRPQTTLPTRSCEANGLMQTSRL
# [3] = 1-octanol/aqueous buffer solution partition coefficient, log D of the compound at pH 7.4 by UV-vis/HPLC method; type: physicochemical
# In short: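 Octanol/buffer partition coefficient at pH 7.4, estimated chromatographically by HPLC with UV–vis detection, using conditions adapted from a published method.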
# hERG (KCNH2) = hERG (KCNH2) (Homo sapiens, UniProt Q12809); test: Inhibition of human ERG expressed in CHO cells assessed as decrease in peak tail current at 30 uM after 5 mins at -80 mV holding potential by patch clamp assay relative to control; type: cell-based; settings: CHO cells expressing human ERG
# Chain of hERG (KCNH2) (Q12809 whole entry): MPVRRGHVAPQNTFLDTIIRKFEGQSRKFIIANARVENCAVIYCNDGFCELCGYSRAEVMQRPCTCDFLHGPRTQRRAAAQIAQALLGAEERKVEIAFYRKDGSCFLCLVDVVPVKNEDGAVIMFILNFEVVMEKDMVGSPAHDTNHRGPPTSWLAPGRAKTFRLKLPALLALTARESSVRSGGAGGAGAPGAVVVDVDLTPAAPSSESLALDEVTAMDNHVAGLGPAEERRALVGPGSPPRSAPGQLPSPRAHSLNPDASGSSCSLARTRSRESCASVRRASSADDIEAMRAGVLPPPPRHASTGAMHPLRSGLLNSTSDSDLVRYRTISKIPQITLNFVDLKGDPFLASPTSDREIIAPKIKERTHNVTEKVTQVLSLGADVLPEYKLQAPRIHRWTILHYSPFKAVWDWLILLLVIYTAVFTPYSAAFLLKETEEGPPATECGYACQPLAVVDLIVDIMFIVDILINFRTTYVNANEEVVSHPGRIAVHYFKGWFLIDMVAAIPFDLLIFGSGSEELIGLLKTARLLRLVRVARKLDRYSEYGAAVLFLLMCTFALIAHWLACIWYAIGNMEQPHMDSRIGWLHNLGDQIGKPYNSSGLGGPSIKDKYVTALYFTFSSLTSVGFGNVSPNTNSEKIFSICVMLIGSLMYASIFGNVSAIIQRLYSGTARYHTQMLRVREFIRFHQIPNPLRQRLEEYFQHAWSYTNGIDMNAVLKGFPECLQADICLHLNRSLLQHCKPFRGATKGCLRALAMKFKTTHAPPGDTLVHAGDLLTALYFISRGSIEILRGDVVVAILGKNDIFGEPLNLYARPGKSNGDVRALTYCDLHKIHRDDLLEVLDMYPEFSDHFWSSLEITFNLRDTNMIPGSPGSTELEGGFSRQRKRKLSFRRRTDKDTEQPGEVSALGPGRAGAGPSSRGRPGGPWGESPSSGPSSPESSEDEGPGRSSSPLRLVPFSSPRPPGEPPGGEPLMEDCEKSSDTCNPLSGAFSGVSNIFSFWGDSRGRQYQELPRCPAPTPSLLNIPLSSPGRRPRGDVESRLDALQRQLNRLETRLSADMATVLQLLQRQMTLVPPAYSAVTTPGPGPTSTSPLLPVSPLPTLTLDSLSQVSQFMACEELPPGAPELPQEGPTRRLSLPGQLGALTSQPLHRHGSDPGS
# In short: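 hERG-expressing CHO cells grown at 32 °C in Ham's F-12 with 10% FBS and Geneticin. Population patch clamp, perforated with 100 µg/mL amphotericin B. PBS with Ca/Mg outside; 140 mM KCl, 2 mM MgCl2, 1 mM EGTA, 20 mM HEPES pH 7.3 inside. Holding -80 mV, step to 40 mV for 2 s, then -50 mV for 2 s. Peak tail current compared before and after 5 min with compound at 30 µM, n = 4.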
# Mus musculus [4] = test: Antidiabetic activity in HFD-fed C57BL/6J mouse assessed as decrease in blood glucose AUC at 30 mg/kg, po pretreated for 1 hr followed by glucose challenge after 1 hr of compound dosing measured up to 120 mins post glucose challenge by OGTT; type: functional, organism-based
# In short: (§1)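 Male C57BL/6J mice on high-fat diet for ten days. Fasted overnight and grouped by weight and blood glucose at 12.5 h. Compound given orally at 1, 3, 10 or 30 mg/kg in 0.5% methylcellulose at 15 h; oral glucose 5 g/kg at 16 h.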
# Mus musculus [5] = test: Antidiabetic activity in HFD-fed C57BL/6J mouse assessed as decrease in blood glucose level at 30 mg/kg, po pretreated for 1 hr followed by glucose challenge by OGTT; type: functional, organism-based; in short: as §1
# Mus musculus [6] = test: Antidiabetic activity in HFD-fed C57BL/6J mouse assessed as increase in insulin secretion at 30 mg/kg, po pretreated for 1 hr followed by glucose challenge by OGTT; type: functional, organism-based
# Mus musculus [7] = test: Antidiabetic activity in HFD-fed C57BL/6J mouse assessed as decrease in blood glucose level at 10 mg/kg, po pretreated for 1 hr followed by glucose challenge by OGTT; type: functional, organism-based; in short: as §1
# Mus musculus [8] = test: Toxicity in HFD-fed C57BL/6J mouse assessed as induction of hypoglycemia at 10 mg/kg, po after 1 hr; type: organism-based; settings: in vivo
# Mus musculus [9] = test: Antidiabetic activity in HFD-fed C57BL/6J mouse assessed as decrease in blood glucose AUC at 10 mg/kg, po pretreated for 1 hr followed by glucose challenge after 1 hr of compound dosing measured up to 120 mins post glucose challenge by OGTT; type: functional, organism-based; in short: as §1
# Mus musculus [10] = test: Antidiabetic activity in HFD-fed C57BL/6J mouse assessed as increase in insulin secretion at 10 mg/kg, po pretreated for 1 hr followed by glucose challenge by OGTT; type: functional, organism-based
pIC50 [1],pIC50 [2],logD [3],SMILES,"inhibition at 5 min, 30 µM (hERG (KCNH2))",other results
6.00,6.37,,CCOc1cc(CN2CC3(CC(c4ccc(CO)cc4)=NO3)C2)cc(OCC)c1-c1ccc(F)cc1,,
6.70,6.92,2.9,CCOc1cc(CN2CC3(CC(N4CC(C(=O)O)C4)=NO3)C2)cc(OCC)c1-c1ccc(F)cc1,8.1%,
7.21,7.70,,CCOc1cc(CN2CC3(CC(c4ccc(C(=O)O)cn4)=NO3)C2)cc(OCC)c1-c1ccc(F)cc1,,
6.72,7.32,2.9,CCOc1cc(CN2CC3(CC(N4CCC(C(=O)O)C4)=NO3)C2)cc(OCC)c1-c1ccc(F)cc1 (stereo not given),17%,
,,,Cn1c(=O)cc(N2CCC[C@@H](N)C2)n(Cc2ccccc2C#N)c1=O,,Activity (Mus musculus [4]): Active; Activity (Mus musculus [5]): Active; Activity (Mus musculus [6]): Active
7.52,7.42,3.2,CCOc1cc(CN2CC3(CC([C@H]4CC[C@H](C(=O)O)CC4)=NO3)C2)cc(OCC)c1-c1ccc(F)cc1,15%,
< 5.00,< 5.00,2.8,CCOc1cc(C(=O)N2CC3(CC(c4ccc(C(=O)O)cc4)=NO3)C2)cc(OCC)c1-c1ccc(F)cc1,7.9%,
7.02,5.70,3.6,CCOc1cc(C(C)N2CC3(CC(c4ccc(C(=O)O)cc4)=NO3)C2)cc(OCC)c1-c1ccc(F)cc1 (stereo not given),14%,
,,,COc1ccc(Cl)cc1C(=O)NCCc1ccc(S(=O)(=O)NC(=O)NC2CCCCC2)cc1 [GLYBURIDE],,Activity (Mus musculus [7]): Active; Activity (Mus musculus [8]): Toxic; Activity (Mus musculus [9]): Active; Activity (Mus musculus [10]): Active
6.85,7.68,3.5,CCOc1cc(CN2CC3(CC(c4ccc(C(=O)O)cc4C)=NO3)C2)cc(OCC)c1-c1ccc(F)cc1,18%,
